Measured values as given in ChEMBL document CHEMBL1938232 (Bioorg Med Chem, 2012).
pIC50: −log10 of the molar value.

How the values were obtained:
[1] = biological target: Hepatocyte growth factor receptor (Homo sapiens, UniProt P08581); assay: Inhibition of MET using Bio-HER2tide as substrate by TR-FRET assay in presence of 50 uM of ATP
[2] = biological target: Vascular endothelial growth factor receptor 2 (Homo sapiens, UniProt P35968); assay: Inhibition of KDR using Bio-Gastrintide as substrate by TR-FRET assay in presence of 50 uM of ATP
[3] = biological target: Mast/stem cell growth factor receptor Kit (Homo sapiens, UniProt P10721); assay: Inhibition of KIT using Bio-HER2tide as substrate by TR-FRET assay in presence of 50 uM of ATP
KARPAS-299 [4] = assay: Antiproliferative activity against human KARPAS299 cells after 96 hrs by cell counting assay; assay type: functional, cell-based; conditions: KARPAS-299, 96 h
Method in brief: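 KARPAS-299 cells exposed to a range of compound concentrations for 96 h. Growth inhibition read by Cell Counting Kit-8.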

[5] = Clearance in mouse liver microsomes assessed as per mg of protein after 30 mins by LC/MS analysis; assay type: ADME, Microsome; conditions: read-out: CLH
Method in brief: (§1)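 1 µM compound incubated at 37 °C for 30 min with liver microsomes (0.5 mg protein/mL) in 50 mM phosphate buffer pH 7.4 with 1 mM NADPH. Reaction stopped with threefold volume of acetonitrile and centrifuged. Remaining compound in supernatant quantified by LC/MS.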

[6] = Clearance in human liver microsomes assessed as per mg of protein after 30 mins by LC/MS analysis; assay type: ADME, Microsome; conditions: read-out: CLH; method in brief: as §1
[7] = biological target: ALK tyrosine kinase receptor (Homo sapiens, UniProt Q9UM73)
[8] = Volume of distribution at steady state in cynomolgus monkey at 0.5 mg/kg, iv; assay type: ADME, organism-based, Macaca fascicularis; parameters: dose 0.5 mg/kg, route intravenous; conditions: in vivo, read-out: Vdss
Method in brief: (§2)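 Fasted cynomolgus monkeys, n = 2 per group, dosed po or iv at 0.5 mg/kg in 10% DMSO, 20% HP-β-CD and 0.02 M HCl in water. Heparinized blood sampled at 0.08–48 h after iv and 0.50–48 h after po. Plasma quantified by LC–MS/MS.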

[9] = Volume of distribution at steady state in Sprague-Dawley rat at 1 mg/kg, iv; assay type: ADME, organism-based; parameters: dose 1 mg/kg, route intravenous; conditions: in vivo, read-out: Vdss
Method in brief: (§3)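 Sprague–Dawley rats, n = 3 per group, dosed po or iv at 1 mg/kg in 10% N,N-dimethylacetamide, 20% HP-β-CD and 0.02 M HCl in water. Heparinized blood taken at 0.08–72 h after iv and 0.50–72 h after po. Plasma analysed by LC–MS/MS.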

[10] = Cmax in cynomolgus monkey at 0.5 mg/kg, po; assay type: ADME, organism-based, Macaca fascicularis; parameters: dose 0.5 mg/kg, route oral; conditions: in vivo; method in brief: as §2
[11] = Oral bioavailability in cynomolgus monkey at 0.5 mg/kg; assay type: ADME, organism-based, Macaca fascicularis; conditions: in vivo; method in brief: as §2
[12] = Total clearance in Sprague-Dawley rat at 1 mg/kg, iv; assay type: ADME, organism-based; parameters: dose 1 mg/kg, route intravenous; conditions: in vivo; method in brief: as §3
in vivo [13] = conditions: cynomolgus monkey, iv, 0.5 mg/kg
[14] = Oral bioavailability in Sprague-Dawley rat at 1 mg/kg; assay type: ADME, organism-based; conditions: in vivo; method in brief: as §3
[15] = Total clearance in cynomolgus monkey at 0.5 mg/kg, iv; assay type: ADME, organism-based, Macaca fascicularis; parameters: dose 0.5 mg/kg, route intravenous; conditions: in vivo; method in brief: as §2
[16] = AUC in Sprague-Dawley rat at 1 mg/kg, po; assay type: ADME, organism-based; parameters: dose 1 mg/kg, route oral; conditions: plasma; method in brief: as §3
NCI-H2228 = assay: Antitumor activity against human NCI-H2228 cells expressing EML4-ALK xenografted mouse model assessed as tumor growth inhibition at 20 mg/kg, po; assay type: functional; conditions: read-out: GI
KARPAS-299 [17] = assay: Antitumor activity against human KARPAS299 cells expressing NPM-ALK xenografted mouse model assessed as tumor growth inhibition at 20 mg/kg, po; assay type: functional; conditions: read-out: GI
in vivo [18] = conditions: cynomolgus monkey, po, 0.5 mg/kg
[19] = Half life in Sprague-Dawley rat at 1 mg/kg, iv; assay type: ADME, organism-based; parameters: dose 1 mg/kg, route intravenous; conditions: in vivo; method in brief: as §3
[20] = AUC in cynomolgus monkey at 0.5 mg/kg, po; assay type: ADME, organism-based, Macaca fascicularis; parameters: dose 0.5 mg/kg, route oral; conditions: plasma; method in brief: as §2
[21] = Cmax in Sprague-Dawley rat at 1 mg/kg, po; assay type: ADME, organism-based; parameters: dose 1 mg/kg, route oral; conditions: in vivo; method in brief: as §3
[22] = Half life in Sprague-Dawley rat at 1 mg/kg, po; assay type: ADME, organism-based; parameters: dose 1 mg/kg, route oral; conditions: in vivo; method in brief: as §3
Mus musculus = assay: Toxicity in human NCI-H2228 cells expressing EML4-ALK xenografted mouse model assessed as body weight loss at 20 mg/kg, po; conditions: in vivo

Sequence of Vascular endothelial growth factor receptor 2 (P35968 whole entry): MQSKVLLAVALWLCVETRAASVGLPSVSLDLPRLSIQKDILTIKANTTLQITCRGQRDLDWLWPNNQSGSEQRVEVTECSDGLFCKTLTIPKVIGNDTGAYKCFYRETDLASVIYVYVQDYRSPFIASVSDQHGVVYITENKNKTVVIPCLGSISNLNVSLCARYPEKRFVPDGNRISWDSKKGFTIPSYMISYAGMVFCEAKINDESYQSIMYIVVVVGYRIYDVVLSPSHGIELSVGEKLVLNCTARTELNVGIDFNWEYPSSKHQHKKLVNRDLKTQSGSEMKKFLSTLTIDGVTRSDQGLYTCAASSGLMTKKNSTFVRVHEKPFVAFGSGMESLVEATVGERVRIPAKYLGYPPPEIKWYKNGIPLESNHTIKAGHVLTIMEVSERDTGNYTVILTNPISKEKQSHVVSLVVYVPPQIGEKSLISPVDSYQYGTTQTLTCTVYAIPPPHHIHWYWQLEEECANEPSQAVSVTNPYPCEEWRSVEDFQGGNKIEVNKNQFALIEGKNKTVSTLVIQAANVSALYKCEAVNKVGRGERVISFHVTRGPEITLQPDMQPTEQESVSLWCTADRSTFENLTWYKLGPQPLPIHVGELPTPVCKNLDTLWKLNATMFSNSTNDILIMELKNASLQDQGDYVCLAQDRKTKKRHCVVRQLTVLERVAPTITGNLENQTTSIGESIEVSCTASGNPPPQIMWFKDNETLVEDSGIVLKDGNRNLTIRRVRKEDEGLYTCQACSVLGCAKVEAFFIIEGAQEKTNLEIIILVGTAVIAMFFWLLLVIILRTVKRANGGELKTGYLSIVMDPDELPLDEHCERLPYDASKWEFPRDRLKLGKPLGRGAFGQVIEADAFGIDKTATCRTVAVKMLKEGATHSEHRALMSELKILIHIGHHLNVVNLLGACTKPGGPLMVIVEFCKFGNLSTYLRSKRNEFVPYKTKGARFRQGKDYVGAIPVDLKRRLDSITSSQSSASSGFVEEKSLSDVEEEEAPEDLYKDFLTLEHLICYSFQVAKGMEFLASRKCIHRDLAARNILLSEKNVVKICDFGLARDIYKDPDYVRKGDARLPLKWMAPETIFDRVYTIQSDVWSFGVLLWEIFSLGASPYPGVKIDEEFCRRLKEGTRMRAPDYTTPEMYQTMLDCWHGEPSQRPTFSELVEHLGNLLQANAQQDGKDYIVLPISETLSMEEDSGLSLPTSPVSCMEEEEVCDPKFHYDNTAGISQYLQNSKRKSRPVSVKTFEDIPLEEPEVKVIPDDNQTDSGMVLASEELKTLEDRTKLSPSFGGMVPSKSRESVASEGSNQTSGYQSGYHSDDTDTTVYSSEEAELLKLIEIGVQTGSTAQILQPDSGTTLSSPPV
Sequence of Hepatocyte growth factor receptor (P08581 whole entry): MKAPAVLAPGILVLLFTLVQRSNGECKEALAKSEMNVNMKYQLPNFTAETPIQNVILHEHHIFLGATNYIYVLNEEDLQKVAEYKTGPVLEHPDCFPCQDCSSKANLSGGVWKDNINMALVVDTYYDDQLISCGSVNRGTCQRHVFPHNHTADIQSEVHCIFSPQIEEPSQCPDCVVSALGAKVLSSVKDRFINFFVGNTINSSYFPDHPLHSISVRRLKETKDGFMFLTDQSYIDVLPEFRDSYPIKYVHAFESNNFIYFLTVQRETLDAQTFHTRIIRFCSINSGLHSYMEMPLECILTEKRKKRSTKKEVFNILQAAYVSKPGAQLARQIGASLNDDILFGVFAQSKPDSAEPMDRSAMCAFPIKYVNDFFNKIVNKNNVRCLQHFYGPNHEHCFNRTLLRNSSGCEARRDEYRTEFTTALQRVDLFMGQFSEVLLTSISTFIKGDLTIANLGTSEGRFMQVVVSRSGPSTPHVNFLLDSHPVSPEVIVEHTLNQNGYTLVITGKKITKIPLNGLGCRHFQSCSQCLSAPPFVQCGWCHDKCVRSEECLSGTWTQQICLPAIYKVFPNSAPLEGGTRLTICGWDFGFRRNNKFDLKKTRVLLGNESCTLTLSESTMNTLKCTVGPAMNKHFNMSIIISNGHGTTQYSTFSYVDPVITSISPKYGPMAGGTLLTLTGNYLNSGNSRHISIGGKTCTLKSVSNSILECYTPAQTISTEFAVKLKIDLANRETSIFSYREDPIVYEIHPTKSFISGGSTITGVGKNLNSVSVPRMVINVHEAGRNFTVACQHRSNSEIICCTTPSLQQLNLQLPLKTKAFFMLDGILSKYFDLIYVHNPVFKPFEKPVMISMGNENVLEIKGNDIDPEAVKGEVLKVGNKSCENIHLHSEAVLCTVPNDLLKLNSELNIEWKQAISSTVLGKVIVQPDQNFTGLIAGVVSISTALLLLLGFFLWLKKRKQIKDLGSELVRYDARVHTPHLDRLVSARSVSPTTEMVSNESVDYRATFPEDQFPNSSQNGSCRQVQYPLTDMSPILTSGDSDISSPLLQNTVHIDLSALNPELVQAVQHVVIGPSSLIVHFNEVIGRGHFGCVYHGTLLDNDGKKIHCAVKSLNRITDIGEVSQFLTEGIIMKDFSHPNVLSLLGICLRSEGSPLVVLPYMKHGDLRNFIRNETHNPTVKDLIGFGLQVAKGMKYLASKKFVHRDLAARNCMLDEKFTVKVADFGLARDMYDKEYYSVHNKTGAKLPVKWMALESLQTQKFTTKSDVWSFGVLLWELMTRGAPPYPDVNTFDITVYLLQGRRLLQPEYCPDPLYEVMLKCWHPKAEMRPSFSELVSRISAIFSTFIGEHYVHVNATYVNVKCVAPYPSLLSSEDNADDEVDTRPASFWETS
Sequence of ALK tyrosine kinase receptor (Q9UM73 whole entry): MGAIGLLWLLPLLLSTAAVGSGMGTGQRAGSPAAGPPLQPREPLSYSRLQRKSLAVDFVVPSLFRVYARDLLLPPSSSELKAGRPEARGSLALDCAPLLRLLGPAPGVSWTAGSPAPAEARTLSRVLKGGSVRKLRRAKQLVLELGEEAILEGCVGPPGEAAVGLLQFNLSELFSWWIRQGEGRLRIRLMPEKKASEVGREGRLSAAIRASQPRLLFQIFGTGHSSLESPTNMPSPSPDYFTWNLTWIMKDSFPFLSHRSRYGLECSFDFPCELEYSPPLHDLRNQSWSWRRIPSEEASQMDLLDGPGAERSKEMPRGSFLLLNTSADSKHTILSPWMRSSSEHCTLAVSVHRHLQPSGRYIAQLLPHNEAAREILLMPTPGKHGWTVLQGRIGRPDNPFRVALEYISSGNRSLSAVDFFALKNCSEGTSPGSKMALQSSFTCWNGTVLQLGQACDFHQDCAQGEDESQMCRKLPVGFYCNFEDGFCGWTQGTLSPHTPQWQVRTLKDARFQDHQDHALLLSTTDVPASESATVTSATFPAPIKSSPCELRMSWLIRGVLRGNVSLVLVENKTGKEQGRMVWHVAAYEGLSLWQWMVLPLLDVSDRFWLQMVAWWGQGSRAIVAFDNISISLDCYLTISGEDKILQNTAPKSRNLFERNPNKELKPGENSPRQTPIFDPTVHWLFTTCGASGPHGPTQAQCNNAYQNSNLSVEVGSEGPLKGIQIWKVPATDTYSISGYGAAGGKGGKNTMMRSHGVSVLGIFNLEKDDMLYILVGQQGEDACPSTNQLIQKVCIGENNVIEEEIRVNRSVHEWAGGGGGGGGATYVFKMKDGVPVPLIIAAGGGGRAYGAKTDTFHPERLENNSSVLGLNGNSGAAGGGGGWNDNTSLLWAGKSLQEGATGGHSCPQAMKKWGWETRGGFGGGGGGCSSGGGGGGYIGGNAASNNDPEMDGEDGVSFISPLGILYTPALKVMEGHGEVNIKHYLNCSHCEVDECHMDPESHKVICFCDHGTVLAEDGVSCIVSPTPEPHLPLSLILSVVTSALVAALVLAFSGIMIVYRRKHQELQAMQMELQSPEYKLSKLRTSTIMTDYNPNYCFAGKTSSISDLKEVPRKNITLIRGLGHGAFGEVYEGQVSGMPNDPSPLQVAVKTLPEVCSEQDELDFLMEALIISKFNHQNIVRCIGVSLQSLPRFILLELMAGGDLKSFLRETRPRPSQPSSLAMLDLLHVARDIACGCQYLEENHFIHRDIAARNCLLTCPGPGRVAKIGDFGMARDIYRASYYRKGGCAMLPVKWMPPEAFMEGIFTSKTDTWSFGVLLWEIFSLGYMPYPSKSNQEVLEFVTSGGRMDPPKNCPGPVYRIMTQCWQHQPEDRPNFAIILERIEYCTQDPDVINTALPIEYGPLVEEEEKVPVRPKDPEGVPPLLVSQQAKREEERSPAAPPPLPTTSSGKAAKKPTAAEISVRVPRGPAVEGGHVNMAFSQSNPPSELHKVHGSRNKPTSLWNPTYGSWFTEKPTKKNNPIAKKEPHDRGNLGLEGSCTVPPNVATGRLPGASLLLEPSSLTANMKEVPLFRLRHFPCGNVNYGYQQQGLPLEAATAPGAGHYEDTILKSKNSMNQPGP

pIC50 [1] | pIC50 [2] | pIC50 [3] | pIC50 (KARPAS-299 [4]) | microsomal CLint [5] [µL/min/mg] | microsomal CLint [6] [µL/min/mg] | pIC50 [7] | Structure (SMILES) | further results
< 5.30 | < 5.30 | < 5.30 | – | – | – | – | CCc1cc2c(cc1N1CCN(C3COC3)CC1)C(C)(C)c1[nH]c3cc(C#N)ccc3c1C2=O | –
< 5.30 | 6.05 | < 5.30 | 6.92 | 20 | 59.1 | 7.36 | CC1(C)c2ccc(C3CCN(C4CC4)CC3)cc2C(=O)c2c1[nH]c1cc(C#N)ccc21 | –
< 5.30 | 5.60 | < 5.30 | 7.06 | 38.6 | 38.6 | 7.17 | CC1(C)c2ccc(C3CCN(C4COC4)CC3)cc2C(=O)c2c1[nH]c1cc(C#N)ccc21 | –
< 5.30 | < 5.30 | < 5.30 | 6.62 | 24.9 | 16.4 | 6.63 | CC1(C)c2ccc(N3CCN(C4CC4)CC3)cc2C(=O)c2c1[nH]c1cc(C#N)ccc21 | –
< 5.30 | < 5.30 | < 5.30 | 6.82 | 20.6 | 14.2 | – | CC1(C)c2ccc(N3CCN(C4COC4)CC3)cc2C(=O)c2c1[nH]c1cc(C#N)ccc21 | –
< 5.30 | 5.38 | < 5.30 | 7.34 | 3.3 | 22.1 | 8.28 | CCc1cc2c(cc1N1CCN(C3CC3)CC1)C(C)(C)c1[nH]c3cc(C#N)ccc3c1C2=O | –
< 5.30 | 5.51 | < 5.30 | 7.65 | 4.4 | 15.6 | 8.62 | CCc1cc2c(cc1N1CCN(C3CCC3)CC1)C(C)(C)c1[nH]c3cc(C#N)ccc3c1C2=O | –
< 5.30 | 6.12 | 5.52 | 7.58 | 72 | 106 | 7.80 | CC1(C)c2cc(N3CCC(N4CCOCC4)CC3)ccc2C(=O)c2c1[nH]c1cc(C#N)ccc21 | –
< 5.30 | 6.73 | 5.98 | 8.32 | 15.8 | 23 | – | Cc1cc2c(cc1N1CCC(N3CCOCC3)CC1)C(C)(C)c1[nH]c3cc(C#N)ccc3c1C2=O | –
< 5.30 | < 5.30 | < 5.30 | 7.58 | 58.5 | 17.1 | 8.96 | CCCc1cc2c(cc1N1CCC(N3CCOCC3)CC1)C(C)(C)c1[nH]c3cc(C#N)ccc3c1C2=O | –
< 5.30 | – | < 5.30 | 8.52 | 8.7 | 17.7 | – | CCc1cc2c(cc1N1CCC(N3CCOCC3)CC1)C(C)(C)c1[nH]c3cc(C#N)ccc3c1C2=O [ALECTINIB] | Vd [8]: 5.28 L/kg; Vd [9]: 9.33 L/kg; Cmax [10]: 55.8 ng/mL; bioavailability [11]: 50.4%; clearance [12]: 7.79 mL/min/kg; half-life (in vivo [13]): 10.4 h; bioavailability [14]: 65.2%; clearance [15]: 6.04 mL/min/kg; AUC [16]: 1400 ng·h/mL; inhibition in vivo at 20 mg/kg (NCI-H2228): 168%; inhibition in vivo at 20 mg/kg (KARPAS-299 [17]): 119%; half-life (in vivo [18]): 8.38 h; half-life [19]: 17.8 h; AUC [20]: 696 ng·h/mL; Cmax [21]: 60.8 ng/mL; half-life [22]: 12.6 h; Activity (Mus musculus): Non-toxic
